Test results as given in paper PMC4242840 (The Journal of Cell Biology, 2014).

What was measured:
[1] = tested on: Nsa2; assay: in vitro binding assay of Rsa4 mutants with MBP-Nsa2; design: species or system Saccharomyces cerevisiae; conditions: immobilized MBP-Nsa2, HIS-TEV-Rsa4 mutant in E. coli lysate; SDS-PAGE
Method in brief: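 Bait and prey were expressed in E. coli by IPTG induction for 3 h. MBP-Nsa2 was prepurified on SP Sepharose and bound to amylose resin; HIS-TEV-Rsa4 variants were Ni-NTA-purified. Beads were incubated 45 min with a 5× excess of Rsa4 mixed with MBP-depleted E. coli lysate as competitor. Beads were washed in 20 mM Hepes pH 7.5, 200 mM NaCl, 1 mM DTT and eluted in SDS sample buffer (10 min, 65°C). Eluates were run on 4–12% SDS-PAGE with Coomassie staining.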

[2] = tested on: Rsa4 shuffle strain (rsa4Δ); assay: complementation of rsa4Δ; type: cell-based, Saccharomyces cerevisiae; conditions: SDC+FOA, 30°C, 2 d
[3] = tested on: wild-type yeast growth; assay: dominant-negative phenotype upon GAL overexpression in wild-type yeast; type: cell-based, Saccharomyces cerevisiae; conditions: GAL promoter, galactose medium, 30°C, 2 or 3 d
[4] = tested on: pre-60S particles; assay: association with pre-60S particles; type: cell-based, Saccharomyces cerevisiae; conditions: 10–50% sucrose gradient, anti-ProtA Western blot
Method in brief: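 Wild-type yeast expressed plasmid-borne NSA2-FTpA or nsa2 Y90A-FTpA. Cells were treated with cycloheximide for 15 min and lysed with glass beads. Whole-cell lysates were fractionated on 10–50% sucrose gradients (16 h, 27,000 rpm, 0.4 ml fractions), and fractions were probed by Western blot with anti-ProtA to detect tagged Nsa2.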

[5] = tested on: intracellular localization in yeast; assay: in vivo localization of Rpl5-GFP; type: cell-based, Saccharomyces cerevisiae; conditions: GFP fusion, wild-type strain, fluorescence microscopy
Method in brief: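 A wild-type strain carried plasmid-borne Rpl5-GFP or Rpl5 Δloop2+3-GFP. Cells were grown to ~OD 0.5 in selective medium at 30°C, harvested and washed in water. They were imaged by fluorescence microscopy at room temperature (100×, NA 1.4 oil objective, EGFP filter set).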

[6] = tested on: pre-60S particles; assay: affinity purification of Rpl5-FTpA constructs; type: cell-based, Saccharomyces cerevisiae; conditions: Flag-TEV-ProtA bait
Method in brief: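 Rpl5 variants tagged with Flag-TEV-ProtA were purified from a 2-liter yeast culture pellet. Steps: IgG-Sepharose 90 min, TEV elution 120 min, FLAG beads 45 min, FLAG-peptide elution. Eluates were run alongside pre-60S particles purified via Nsa2-FTpA and FTpA-Rsa4, then analysed by SDS-PAGE and Western blot.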

[7] = tested on: RPL5 shuffle strain; assay: complementation of rpl5Δ; type: cell-based, Saccharomyces cerevisiae; conditions: SDC+FOA, 30°C, 5 d

Molecule | binding to Nsa2 [1] | growth / viability (complementation) [2] | dominant-negative phenotype upon overexpression [3] | association with pre-60S particles [4] | intracellular localization [5] | co-purified Spb1 and Nop2 [6] | co-purified particles / Syo1 [6] | co-purified Nsa2 ([6]; SDS-PAGE and Western blot) | co-purified Rpl10 (uL16) ([6]; SDS-PAGE and Western blot) | co-purified Rsa4 ([6]; SDS-PAGE and Western blot) | growth / viability (complementation) [7]
Rsa4 Y448E (protein) MSTLIPPPSKKQKKEAQLPREVAIIPKDLPNVSIKFQALDTGDNVGGALRVPGAISEKQLEELLNQLNGTSDDPVPYTFSCTIQGKKASDPVKTIDITDNLYSSLIKPGYNSTEDQITLLYTPRAVFKVKPVTRSSSAIAGHGSTILCSAFAPHTSSRMVTGAGDNTARIWDCDTQTPMHTLKGHYNWVLCVSWSPDGEVIATGSMDNTIRLWDPKSGQCLGDALRGHSKWITSLSWEPIHLVKPGSKPRLASSSKDGTIKIWDTVSRVCQYTMSGHTNSVSCVKWGGQGLLYSGSHDRTVRVWDINSQGRCINILKSHAHWVNHLSLSTDYALRIGAFDHTGKKPSTPEEAQKKALENYEKICKKNGNSEEMMVTASDDYTMFLWNPLKSTKPIARMTGHQKLVNHVAFSPDGRYIVSASFDNSIKLWDGRDGKFISTFRGHVASVEQVAWSSDCRLLVSCSKDTTLKVWDVRTRKLSVDLPGHKDEVYTVDWSVDGKRVCSGGKDKMVRLWTH | impaired binding to Nsa2 in vitro | blocked cell growth in vivo | less pronounced dominant-negative phenotype | partly impaired in association with pre-60S particles | – | – | – | – | – | – | –
Rpl5Δloop2+3 (protein) MAFQKDAKSSAYSSRFQTPFRRRREGKTDYYQRKRLVTQHKAKYNTPKYRLVVRFTNKDIICQIISSTITGDVVLAAAYSHELPRYGITHGLTNWAAAYATGLLIARRTLQKLGLDETYKGPRPFKVFLDIGLQRTTTGARVFGALKGASDGGLYVPHSENRFPGWDRIFGGHVSQYMEELADDDEERFSELFKGYLADDIDADSLEDIYTSAHEAIRADPAFKPTEKKFTKEQYAAESKKYRQTKLSKEERAARVAAKIAALAGQQ | – | – | – | – | accumulated inside the nucleus | enriched | recovered its import factor Syo1 ([Kressler et al., 2012a]) and pre-60S particles | normal amounts of Nsa2 | lacked Rpl10 (uL16) | reduced levels of Rsa4 | lethal phenotype
